According to ChEMBL document CHEMBL2331391, “Peroxisome proliferator-activated receptor-γ mediates the anti-inflammatory effect of 3-hydroxy-4-pyridinecarboxylic acid derivatives: synthesis and biological evaluation” (Eur J Med Chem, 2013):
Active and inactive are the calls of the source. The calls are words filed in the database; no cut-off is given here.

Assays:
Macrophage [1] = experiment: Antiinflammatory activity in human macrophages assessed as inhibition of LPS-induced IL-8 release at 10 uM preincubated for 30 mins before LPS-challenge measured after 24 hrs post challenge by ELISA; type: functional, cell-based
How it was run: (§1)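 Human blood PBMC-derived macrophages were used after 10 days of culture. Purity >95% (esterase, CD14, morphology). Cells were pretreated 30 min at 37 °C with compound, then given 100 ng/mL LPS (S. enteritidis) for 24 h. TNFα, IL-1β and IL-8 in conditioned medium were measured by ELISA. Working solutions were endotoxin-tested by LAL (<3 pg/mL).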

Macrophage [2] = experiment: Antiinflammatory activity in human macrophages assessed as inhibition of LPS-induced TNFalpha release at 10 uM preincubated for 30 mins before LPS-challenge measured after 24 hrs post challenge by ELISA; type: functional, cell-based; how it was run: as §1
Macrophage [3] = experiment: Antiinflammatory activity in human macrophages assessed as inhibition of LPS-induced IL-1beta release at 10 uM preincubated for 30 mins before LPS-challenge measured after 24 hrs post challenge by ELISA; type: functional, cell-based; how it was run: as §1
[4] = Cytotoxicity against human macrophages up to 100 uM after 72 hrs by MTT assay; type: cell-based; conditions: macrophage
[5] = Antiinflammatory activity in human macrophages assessed as inhibition of LPS-induced TNFalpha release at 100 uM preincubated for 30 mins before LPS-challenge measured after 24 hrs post challenge by ELISA (reference value: 1682 +/-190 ng/ml); type: functional, Macrophage; how it was run: as §1
[6] = Antiinflammatory activity in human macrophages assessed as inhibition of LPS-induced TNFalpha release at 10 '-3 uM preincubated for 30 mins before LPS-challenge measured after 24 hrs post challenge by ELISA (reference value: 1682 +/-190 ng/ml); type: functional, Macrophage; how it was run: as §1
[7] = Antiinflammatory activity in human macrophages assessed as inhibition of LPS-induced IL8 release at 10 uM preincubated for 30 mins before LPS-challenge measured after 24 hrs post challenge by ELISA (reference value: 7.86 +/-0.17 ng/ml); type: functional, Macrophage; how it was run: as §1
[8] = Antiinflammatory activity in human macrophages assessed as inhibition of LPS-induced IL8 release at 5 uM preincubated for 30 mins before LPS-challenge measured after 24 hrs post challenge by ELISA (reference value: 7.86 +/-0.17 ng/ml); type: functional, Macrophage; how it was run: as §1
CMT93 [9] = experiment: Increase in ROS production in LPS-stimulated mouse CMT93 cells at 10 uM preincubated for 30 mins before LPS-challenge measured after 24 hrs post challenge by DCFDA fluorescence assay in presence of alpha-tocopherol; type: functional, cell-based
Macrophage [10] = experiment: Antiinflammatory activity in human macrophages assessed as inhibition of LPS-induced IL8 mRNA transcript accumulation at 10 uM preincubated for 30 mins before LPS-challenge measured after 24 hrs post challenge by quantitative PCR analysis; type: functional, cell-based
How it was run: (§2)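 Monocyte-derived human macrophages were pretreated with 10 µM compound, then stimulated with LPS for 24 h. RNA was extracted and TNFα and IL8 transcripts were quantified by real-time RT-PCR with UPL probes. GAPDH served as reference gene.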

Macrophage [11] = experiment: Antiinflammatory activity in human macrophages assessed as inhibition of LPS-induced increase in IL8 level at 10 uM preincubated for 30 mins before LPS-challenge measured after 24 hrs post challenge by ELISA in presence of PPAR-gamma antagonist PD68235; type: functional, cell-based
How it was run: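 Human macrophages were pre-exposed to 20 µM PPARγ antagonist PD68235 alongside 10 µM compound, then challenged with 100 ng/mL LPS. After 24 h, IL8 protein in conditioned medium was measured by ELISA.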

[12] = target: Transcription factor p65 (Mus musculus) (UniProt Q04207); experiment: Inhibition of LPS-induced p65 NF-kappaB activation in mouse CMT93 cells assessed as inhibition of in COX-2 expression at 10 uM preincubated for 30 mins before LPS-challenge measured after 6 hrs post challenge by Western blot analysis; type: cell-based
How it was run: (§3)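 CMT-93 cells were pretreated with 10 µM compound and stimulated with LPS for 6 h. Lysates were run on 10% SDS-PAGE and transferred to PVDF. Blots were probed overnight at 4 °C for phospho-p65, IκBα or COX-2 (1:1000), with HRP detection.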

[13] = Antiinflammatory activity in human macrophages assessed as inhibition of LPS-induced TNFalpha release at 10 uM preincubated for 30 mins before LPS-challenge measured after 24 hrs post challenge by ELISA (reference value: 1682 +/-190 ng/ml); type: functional, Macrophage; how it was run: as §1
Macrophage [14] = experiment: Increase in PPAR-gamma mRNA transcript level in human macrophages at 10 uM by quantitative PCR analysis; type: functional, cell-based
[15] = Antiinflammatory activity in human macrophages assessed as inhibition of LPS-induced IL8 release at 10 '-2 uM preincubated for 30 mins before LPS-challenge measured after 24 hrs post challenge by ELISA (reference value: 7.86 +/-0.17 ng/ml); type: functional, Macrophage; how it was run: as §1
[16] = target: Transcription factor p65 (Mus musculus) (UniProt Q04207); experiment: Inhibition of LPS-induced p65 NF-kappaB promoter activation in mouse CMT93 cells at 10 uM preincubated for 30 mins before LPS-challenge measured after 6 hrs post challenge by luciferase reporter gene assay; type: cell-based
How it was run: (§4)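 CMT-93 cells (1×10⁵/well) were transfected with an NF-κB or PPRE luciferase reporter plus CMV-β-Gal. At 24 h they were treated with compound for 30 min, then with 100 ng/mL LPS for 6 h. Cells were lysed in Tris/EDTA/DTT/Triton buffer and supernatant luciferase was read by luminometer. Results are fold over untreated cells.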

Mus musculus [17] = experiment: Antiinflammatory activity in DSS-induced C57Bl/6 mouse colitis model assessed as inhibition IL-1beta level in colonic homogenate at 400 mg/kg/day administered intragastrically for 7 days; type: functional, organism-based
How it was run: (§5)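 Male C57Bl/6J mice, 8–10 per group, dosed intragastrically daily for 7 days at 400 mg/kg/day (vehicle 100 µL). From day 2, drinking water carried 3.5% w/vol DSS. Killed 5 days after colitis induction. Full-thickness proximal colon homogenised for MPO activity and IL-1β protein.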

[18] = Antiinflammatory activity in human macrophages assessed as inhibition of LPS-induced IL8 release at 10 '-3 uM preincubated for 30 mins before LPS-challenge measured after 24 hrs post challenge by ELISA (reference value: 7.86 +/-0.17 ng/ml); type: functional, Macrophage; how it was run: as §1
[19] = Antiinflammatory activity in human macrophages assessed as inhibition of LPS-induced IL8 release at 1 uM preincubated for 30 mins before LPS-challenge measured after 24 hrs post challenge by ELISA (reference value: 7.86 +/-0.17 ng/ml); type: functional, Macrophage; how it was run: as §1
[20] = target: Transcription factor p65 (Mus musculus) (UniProt Q04207); experiment: Inhibition of LPS-induced p65 NF-kappaB phosphorylation in mouse CMT93 cells at 10 uM preincubated for 30 mins before LPS-challenge measured after 6 hrs post challenge by Western blot analysis; type: cell-based; how it was run: as §3
CMT93 [21] = experiment: Increase in ROS production in mouse CMT93 cells at 10 uM measured after 30 mins by DCFDA fluorescence assay (reference value: 2.64 %); type: functional, cell-based
Macrophage [22] = experiment: Antiinflammatory activity in human macrophages assessed as inhibition of LPS-induced TNFalpha mRNA transcript accumulation at 10 uM preincubated for 30 mins before LPS-challenge measured after 24 hrs post challenge by quantitative PCR analysis; type: functional, cell-based; how it was run: as §2
CMT93 [23] = experiment: Increase in ROS production in LPS-stimulated mouse CMT93 cells at 10 uM preincubated for 30 mins before LPS-challenge measured after 24 hrs post challenge by DCFDA fluorescence assay in presence of PPAR-gamma antagonist PD68235; type: functional, cell-based
[24] = Antiinflammatory activity in human macrophages assessed as inhibition of LPS-induced IL8 release at 100 uM preincubated for 30 mins before LPS-challenge measured after 24 hrs post challenge by ELISA (reference value: 7.86 +/-0.17 ng/ml); type: functional, Macrophage; how it was run: as §1
[25] = target: Transcription factor p65 (Mus musculus) (UniProt Q04207); experiment: Inhibition of LPS-induced p65 NF-kappaB activation in mouse CMT93 cells assessed as inhibition of in IkBalpha degradation at 10 uM preincubated for 30 mins before LPS-challenge measured after 6 hrs post challenge by Western blot analysis; type: cell-based; how it was run: as §3
[26] = target: T1, Peroxisome proliferator-activated receptor gamma (Mus musculus) (UniProt P37238); experiment: Induction of PPAR-gamma promoter activity in mouse CMT93 cells at 10 uM by luciferase reporter gene assay; type: cell-based; how it was run: as §4
T1 sequence (whole entry): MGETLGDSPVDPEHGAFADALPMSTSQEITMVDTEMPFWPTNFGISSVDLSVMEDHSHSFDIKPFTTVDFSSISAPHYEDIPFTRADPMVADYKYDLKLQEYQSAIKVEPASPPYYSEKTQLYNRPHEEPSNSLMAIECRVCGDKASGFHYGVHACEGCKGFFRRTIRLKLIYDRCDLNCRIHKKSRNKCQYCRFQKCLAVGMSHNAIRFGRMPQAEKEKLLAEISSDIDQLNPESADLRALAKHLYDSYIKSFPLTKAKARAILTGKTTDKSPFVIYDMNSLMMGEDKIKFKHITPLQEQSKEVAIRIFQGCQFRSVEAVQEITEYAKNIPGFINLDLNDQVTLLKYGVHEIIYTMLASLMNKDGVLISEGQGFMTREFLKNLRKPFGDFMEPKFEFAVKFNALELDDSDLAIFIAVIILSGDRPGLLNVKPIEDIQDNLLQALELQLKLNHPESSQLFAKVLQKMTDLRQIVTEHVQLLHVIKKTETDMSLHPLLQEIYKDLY

[27] = Cytotoxicity against human macrophages at 10 '5 uM after 72 hrs by MTT assay; type: cell-based; conditions: macrophage
[28] = Cytotoxicity against human macrophages at 10 '4 uM after 72 hrs by MTT assay; type: cell-based; conditions: macrophage
[29] = Antiinflammatory activity in human macrophages assessed as inhibition of LPS-induced TNFalpha release at 5 uM preincubated for 30 mins before LPS-challenge measured after 24 hrs post challenge by ELISA (reference value: 1682 +/-190 ng/ml); type: functional, Macrophage; how it was run: as §1
CMT93 [30] = experiment: Increase in ROS production in LPS-stimulated mouse CMT93 cells at 10 uM preincubated for 30 mins before LPS-challenge measured after 30 mins post challenge by DCFDA fluorescence assay (reference value: 2.64 %); type: functional, cell-based
[31] = Antiinflammatory activity in human macrophages assessed as inhibition of LPS-induced TNFalpha release at 10 '-2 uM preincubated for 30 mins before LPS-challenge measured after 24 hrs post challenge by ELISA (reference value: 1682 +/-190 ng/ml); type: functional, Macrophage; how it was run: as §1
[32] = target: T1, Peroxisome proliferator-activated receptor gamma (Mus musculus); experiment: Induction of PPAR-gamma promoter activity in LPS-stimulated mouse CMT93 cells at 10 uM preincubated for 30 mins before LPS-challenge measured after 6 hrs post challenge by luciferase reporter gene assay; type: cell-based; how it was run: as §4
Macrophage [33] = experiment: Antiinflammatory activity in human macrophages assessed as inhibition of LPS-induced increase in TNFalpha mRNA transcript at 10 uM preincubated for 30 mins before LPS-challenge measured after 24 hrs post challenge by quantitative PCR analysis in presence of PPAR-gamma antagonist PD68235; type: functional, cell-based
[34] = Antiinflammatory activity in human macrophages assessed as inhibition of LPS-induced TNFalpha release at 1 uM preincubated for 30 mins before LPS-challenge measured after 24 hrs post challenge by ELISA (reference value: 1682 +/-190 ng/ml); type: functional, Macrophage; how it was run: as §1
Mus musculus [35] = experiment: Antiinflammatory activity in DSS-induced C57Bl/6 mouse colitis model assessed as inhibition MPO activity in colonic homogenate at 400 mg/kg/day administered intragastrically for 7 days; type: functional; conditions: C57Bl/6, po, 168 h, route intragastric; how it was run: as §5

Chain of Transcription factor p65 (Mus musculus) (Q04207 whole entry): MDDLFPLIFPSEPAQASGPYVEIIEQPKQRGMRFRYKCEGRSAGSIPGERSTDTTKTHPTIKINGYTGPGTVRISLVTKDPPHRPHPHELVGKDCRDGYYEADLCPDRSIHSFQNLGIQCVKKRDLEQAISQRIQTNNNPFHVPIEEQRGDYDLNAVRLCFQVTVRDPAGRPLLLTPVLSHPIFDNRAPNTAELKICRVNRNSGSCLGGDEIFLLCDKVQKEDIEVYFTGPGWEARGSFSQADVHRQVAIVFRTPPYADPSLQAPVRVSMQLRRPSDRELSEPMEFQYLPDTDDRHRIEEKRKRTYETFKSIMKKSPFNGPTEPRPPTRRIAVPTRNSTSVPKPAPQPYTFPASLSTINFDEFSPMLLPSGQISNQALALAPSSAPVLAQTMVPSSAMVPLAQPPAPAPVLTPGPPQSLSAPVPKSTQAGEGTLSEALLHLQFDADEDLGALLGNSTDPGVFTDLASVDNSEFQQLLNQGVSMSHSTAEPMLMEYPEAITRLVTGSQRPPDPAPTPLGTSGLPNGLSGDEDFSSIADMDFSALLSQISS

SMILES	inhibition (Macrophage [1])	inhibition (Macrophage [2])	inhibition (Macrophage [3])	Activity [5] [ng/mL]	Activity [6] [ng/mL]	Activity [7] [ng/mL]	Activity [8] [ng/mL]	Activity [13] [ng/mL]	Activity (Macrophage [14])	Activity [15] [ng/mL]	Activity [18] [ng/mL]	Activity [19] [ng/mL]	Activity [24] [ng/mL]	Activity [29] [ng/mL]	Activity [31] [ng/mL]	Activity [32]	Activity [34] [ng/mL]	also measured
CCc1nccc(C(=O)O)c1O	inactive	inactive	inactive	–	–	–	–	–	–	–	–	–	–	–	–	–	–	–
O=C(O)c1ccccc1O	Active	Active	Active	–	–	–	–	–	–	–	–	–	–	–	–	–	–	–
C[n+]1ccc(C(=O)O)c(O)c1.[Cl-]	Active	Active	Active	1069	1689	5.4	7.34	1084	Active	7.56	7.98	7.32	4.43	1738	1654	Active	1651	Activity [4]: Non-toxic; Activity (CMT93 [9]): inactive; inhibition (Macrophage [10]): Active; inhibition (Macrophage [11]): Active; inhibition [12]: Active; inhibition [16]: Active; inhibition (Mus musculus [17]): Active; inhibition [20]: Active; Activity (CMT93 [21]): Active; inhibition (Macrophage [22]): Active; Activity (CMT93 [23]): inactive; inhibition [25]: Active; Activity [26]: Active; Activity [27]: Toxic; Activity [28]: Toxic; Activity (CMT93 [30]): Active; inhibition (Macrophage [33]): inactive; inhibition in vivo at 400 mg/kg/day (Mus musculus [35]): 56%
Cc1c(O)c(C(=O)O)cc[n+]1C.[Cl-]	Active	Active	Active	901	1626	6.4	7.34	1404	–	7.23	7.45	7.04	4.03	1394	1418	–	1368	–
CN(CCOc1ccc(CC2SC(=O)NC2=O)cc1)c1ccccn1 (stereo not drawn)	–	–	–	–	–	–	–	–	Active	–	–	–	–	–	–	Active	–	–
